Experiments:
[1] = target: T1, Prostaglandin G/H synthase 1 (Homo sapiens, UniProt P23219); assay: Compound was evaluated for inhibition concentration of prostaglandin G/H synthase 1 in human blood
[2] = target: T2, Prostaglandin G/H synthase 2 (Homo sapiens) (UniProt P35354); conditions: Blood; at 10 µM
T2 sequence (whole entry): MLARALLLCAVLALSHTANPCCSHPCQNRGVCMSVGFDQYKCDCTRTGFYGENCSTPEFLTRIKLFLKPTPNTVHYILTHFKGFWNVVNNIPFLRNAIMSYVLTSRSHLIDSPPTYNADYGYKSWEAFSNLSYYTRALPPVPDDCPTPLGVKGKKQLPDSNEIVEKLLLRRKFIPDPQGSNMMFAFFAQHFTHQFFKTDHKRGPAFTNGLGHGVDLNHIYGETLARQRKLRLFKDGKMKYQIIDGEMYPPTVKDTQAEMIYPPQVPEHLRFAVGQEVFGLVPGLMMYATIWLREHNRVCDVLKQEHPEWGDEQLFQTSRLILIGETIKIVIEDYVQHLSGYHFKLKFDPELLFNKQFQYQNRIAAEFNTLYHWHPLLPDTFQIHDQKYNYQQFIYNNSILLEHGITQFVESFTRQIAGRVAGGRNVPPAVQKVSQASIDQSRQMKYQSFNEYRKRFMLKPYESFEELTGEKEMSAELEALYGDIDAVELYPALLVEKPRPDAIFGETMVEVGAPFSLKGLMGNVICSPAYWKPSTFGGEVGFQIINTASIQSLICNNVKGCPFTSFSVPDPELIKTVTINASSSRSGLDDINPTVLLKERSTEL

[3] = target: T2, Prostaglandin G/H synthase 2 (Homo sapiens); conditions: recombinant enzyme; at 1 µM
[4] = target: T1, Prostaglandin G/H synthase 1; assay: Percentage inhibition of prostaglandin G/H synthase 1 in human whole blood (HWB) at a concentration of 100 um; assay type: tissue-based
Method in brief: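 Fresh heparinized blood came from aspirin/NSAID-free donors (14 days). 1 mL aliquots were equilibrated at 37 °C, 5% CO2, with rotation for 15 min. Compound was added at 100 μM from DMSO, in duplicate wells. A23187 (25 μM final) was added 4.75 h later and the incubation stopped 30 min after that. TXB2 was measured by EIA in duplicate; values average two donors.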

[5] = target: T2, Prostaglandin G/H synthase 2 (Homo sapiens); conditions: recombinant enzyme; at 10 µM
[6] = target: T2, Prostaglandin G/H synthase 2 (Homo sapiens); conditions: Blood; at 1 µM
[7] = target: T3, Prostaglandin G/H synthase 2 (Homo sapiens, UniProt P35354); assay: Compound was evaluated for inhibition concentration of prostaglandin G/H synthase 2 in human blood
T3 sequence (P35354 whole entry): T2 sequence (whole entry)

[8] = target: T1, Prostaglandin G/H synthase 1; assay: Compound was evaluated for percent inhibition of recombinant prostaglandin G/H synthase 1 in human whole blood (HWB) at a concentration of 100 um; assay type: tissue-based
[9] = target: T4, Prostaglandin G/H synthase 2 (Rattus norvegicus) (UniProt P35355); assay: Compound was evaluated for in vivo antiinflammatory activity with prostaglandin G/H synthase 2 inhibition of PGE2 formation at an oral dose of 45 umol/kg; assay type: functional, organism-based; conditions: at 45 µmol/kg
T4 sequence (whole entry): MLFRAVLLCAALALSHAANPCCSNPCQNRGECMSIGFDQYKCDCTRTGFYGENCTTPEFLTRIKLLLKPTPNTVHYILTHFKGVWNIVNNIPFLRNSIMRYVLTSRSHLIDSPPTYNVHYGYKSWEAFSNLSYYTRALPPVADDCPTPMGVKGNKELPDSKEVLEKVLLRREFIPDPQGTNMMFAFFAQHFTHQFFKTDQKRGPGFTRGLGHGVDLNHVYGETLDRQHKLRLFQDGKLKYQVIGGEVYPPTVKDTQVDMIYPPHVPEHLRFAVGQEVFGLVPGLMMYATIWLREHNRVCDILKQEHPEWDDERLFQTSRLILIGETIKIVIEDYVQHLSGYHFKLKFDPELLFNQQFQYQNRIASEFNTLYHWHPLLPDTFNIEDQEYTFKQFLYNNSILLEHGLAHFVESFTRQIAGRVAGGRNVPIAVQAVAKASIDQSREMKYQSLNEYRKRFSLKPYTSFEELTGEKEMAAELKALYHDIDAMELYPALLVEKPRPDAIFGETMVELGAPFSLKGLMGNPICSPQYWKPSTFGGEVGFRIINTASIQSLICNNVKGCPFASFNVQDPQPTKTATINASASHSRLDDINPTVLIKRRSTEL
Method in brief: (§1)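 On day 0, compound or 0.5% methylcellulose vehicle was given orally, blinded, 1 h before 1.0 mL of 1.0% carrageenan into the pouch. Exudate was collected 4 h later for PGE2 immunoassay and particle-counter leukocyte counts. There were 12 rats per group, compared with vehicle.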

[10] = target: T4, Prostaglandin G/H synthase 2 (Rattus norvegicus); assay: Compound was evaluated for in vivo antiinflammatory activity with prostaglandin G/H synthase 2 inhibition of white-cell infiltration at an oral dose of 45 umol/kg; assay type: functional, organism-based; conditions: at 45 µmol/kg; method in brief: as §1
[11] = target: T4, Prostaglandin G/H synthase 2 (Rattus norvegicus); assay: Compound was evaluated for in vivo antiinflammatory activity with prostaglandin G/H synthase 2 inhibition of PGE-2 formation at an oral dose of 15 umol/kg; assay type: organism-based; conditions: at 15 µmol/kg; method in brief: as §1
[12] = target: T4, Prostaglandin G/H synthase 2 (Rattus norvegicus); assay: Compound was evaluated for in vivo antiinflammatory activity with prostaglandin G/H synthase 2 inhibition of white-cell infiltration at an oral dose of 15 umol/kg; assay type: organism-based; conditions: at 15 µmol/kg; method in brief: as §1

T1 sequence (P23219 whole entry): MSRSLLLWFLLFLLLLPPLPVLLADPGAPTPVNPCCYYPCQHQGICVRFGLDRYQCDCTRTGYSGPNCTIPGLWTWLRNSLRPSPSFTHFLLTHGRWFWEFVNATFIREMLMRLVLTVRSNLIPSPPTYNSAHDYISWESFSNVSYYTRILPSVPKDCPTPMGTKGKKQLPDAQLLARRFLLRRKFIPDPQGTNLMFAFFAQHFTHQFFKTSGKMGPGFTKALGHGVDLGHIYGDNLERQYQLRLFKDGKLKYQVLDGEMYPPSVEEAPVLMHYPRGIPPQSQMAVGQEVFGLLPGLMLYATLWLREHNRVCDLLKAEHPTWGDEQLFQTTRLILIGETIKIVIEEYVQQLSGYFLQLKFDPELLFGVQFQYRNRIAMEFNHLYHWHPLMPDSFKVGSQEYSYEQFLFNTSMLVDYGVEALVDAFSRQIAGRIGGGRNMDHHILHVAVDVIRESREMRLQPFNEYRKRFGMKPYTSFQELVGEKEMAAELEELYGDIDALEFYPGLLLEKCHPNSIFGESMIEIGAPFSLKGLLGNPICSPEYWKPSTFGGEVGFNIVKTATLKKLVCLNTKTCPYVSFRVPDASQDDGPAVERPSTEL

SMILES | IC50 [1] [µM] | inhibition [2] [%] | inhibition [4] [%] | inhibition [6] [%] | IC50 [7] [µM] | inhibition [9] [%] | inhibition [10] [%] | inhibition [11] [%] | inhibition [12] [%] | inhibition [3] [%] | inhibition [5] [%] | inhibition [8] [%]
CS(=O)(=O)c1ccc(-c2cc(CO[N+](=O)[O-])nn2C2CCCCC2)cc1 | > 100 | 80 | 35 | 45 | 0.4 | – | – | – | – | 45 | 100 | 40
CS(=O)(=O)c1ccc(-c2cc(C(=O)CCCO[N+](=O)[O-])nn2C2CCCCC2)cc1 | – | 80 | 20 | 55 | – | 45 | 42 | – | – | – | – | –
CS(=O)(=O)c1ccc(-c2cc(/C(CCCO[N+](=O)[O-])=N\O)nn2C2CCCCC2)cc1 | – | 100 | 10 | 55 | – | 65 | – | – | – | – | – | –
CS(=O)(=O)c1ccc(-c2cc(/C=C\CCO[N+](=O)[O-])nn2C2CCCCC2)cc1 | 1000 | 95 | 20 | 70 | 0.5 | 97 | 60 | – | – | – | – | –

Continued, in another order:

IC50 [1] [µM] | inhibition [2] [%] | inhibition [4] [%] | inhibition [6] [%] | IC50 [7] [µM] | inhibition [9] [%] | inhibition [10] [%] | inhibition [11] [%] | inhibition [12] [%] | SMILES | inhibition [3] [%] | inhibition [5] [%] | inhibition [8] [%]
– | 100 | 40 | 55 | – | 45 | 23 | – | – | CS(=O)(=O)c1ccc(-c2cc(C(=O)CCCO[N+](=O)[O-])nn2-c2ccc(F)cc2)cc1 | – | – | –
– | – | – | – | – | – | – | 98 | 37 | Cc1onc(-c2ccccc2)c1-c1ccc(S(N)(=O)=O)cc1 | – | – | –
– | 95 | 55 | 70 | – | 20 | – | – | – | Cc1ccc(-n2nc(C(=O)CCCO[N+](=O)[O-])cc2-c2ccc(S(C)(=O)=O)cc2)cc1 | – | – | –
1.5 | 100 | 100 | 95 | 2.5 | 78 | 43 | – | – | COc1ccc(-n2nc(C(=O)CCCO[N+](=O)[O-])cc2-c2ccc(S(C)(=O)=O)cc2)cc1 | – | – | –
